Assay [1] can be described thus: Inhibition of creatine transport was assessed from Percent inhibition of [C14] creatine uptake. The class given is functional. The arrangement: concentration or dose not given beside the values. As to conditions: dose or concentration not given here.
The subject of assay [2] is Mus musculus. The experiment in a line: Average daily food consumption was determined in ob/ob mice after oral administration for two weeks (control = 90+/-3). The class given is functional.
The target of assay [3] is Creatine kinase M-type (Homo sapiens) (UniProt P06732). In words: Reaction rate of creatine kinase activity is determined at 100 mM concentration (relative to creatine).
Chain of Creatine kinase M-type (Homo sapiens) (P06732 whole entry): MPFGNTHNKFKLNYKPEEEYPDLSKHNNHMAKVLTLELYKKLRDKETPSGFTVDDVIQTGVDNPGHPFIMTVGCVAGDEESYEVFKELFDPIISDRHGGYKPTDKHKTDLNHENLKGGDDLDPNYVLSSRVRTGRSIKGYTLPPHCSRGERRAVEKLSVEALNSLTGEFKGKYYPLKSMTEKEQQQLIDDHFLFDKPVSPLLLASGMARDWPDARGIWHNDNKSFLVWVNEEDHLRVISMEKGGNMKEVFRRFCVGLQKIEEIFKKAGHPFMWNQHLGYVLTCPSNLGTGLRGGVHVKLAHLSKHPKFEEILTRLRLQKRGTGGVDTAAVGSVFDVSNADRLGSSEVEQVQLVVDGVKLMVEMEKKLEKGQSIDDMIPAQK
For assay [4], the system named is Mus musculus. In words: Terminal lean body weight was determined in ob/ob mice after oral administration for two weeks (control = 25+/-1). The assay is classed as functional.
Assay [5] is filed under the species Mus musculus. The experiment in a line: Average daily dose was determined in ob/ob mice(0). The assay is classed as functional.
Assay [6] has as its system Mus musculus. The experiment in a line: Terminal body weight was determined in ob/ob mice after oral administration for two weeks (control = 53+/-1). The class given is functional.
The species named for assay [7] is Mus musculus. The experiment in a line: Initial blood glucose level was determined in ob/ob mice (control=228+/-19). The class given is functional. The gist of the method: (§1)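 ob/ob mice on Purina 5015 chow, given drug as admixture in milled chow for 14 days. Intake measured from food-bowl weight change. Blood from retro-orbital sinus, heparinized, kept on ice and analyzed promptly. Blood glucose measured before and after treatment. Group sizes 8–15, housed at 21 °C on 12 h light–dark cycle; two-way ANOVA, Student–Newman–Keuls post hoc.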

Assay [8] deals with Mus musculus. The experiment in a line: Terminal blood glucose level was determined in ob/ob mice after oral administration for two weeks (control = 226+/-29). The class given is functional. The method, boiled down:
as §1

The test system of assay [9] is Mus musculus. The experiment in a line: Terminal fat body weight was determined in ob/ob mice after oral administration for two weeks (control = 28+/-0.9). The assay is classed as functional.
The species named for assay [10] is Mus musculus. In words: Initial body weight was determined in ob/ob mice (control=55+/-1). The assay is classed as functional.

As usually defined, the inhibition is the share of the control response that was lost under treatment.

Take `N=C(N)NCCC(=O)O` [OMPENACLID]: in assay [1], the inhibition was found to be 97%. Moreover, in the assay on Mus musculus [2], the Food intake is 75 g/kg. The molecule further yielded a Reaction rate in assay [3] of 2.4. Besides, the Body weight was 24 g in the assay with Mus musculus [4], 48 g in the assay on Mus musculus [6], less than 24 g in the assay with Mus musculus [9] and 54 g in the assay listed under Mus musculus [10]. The same molecule came in with a Dose in the assay filed under Mus musculus [5] of 377 mg/kg. Moreover, the Blood glucose is 229 mg/dL in the assay listed under Mus musculus [7] and 147 mg/dL in the assay on Mus musculus [8].

(Values after ChEMBL document CHEMBL1134394, “Synthesis and biological activity of aminoguanidine and diaminoguanidine analogues of the antidiabetic/antiobesity agent 3-guanidinopropionic acid” (2001).)
